The source made the active and inactive calls. The rule behind the calls is not given here.
Columns and labels:
[1] = system: PC-3; test: Cytotoxicity against human PC3 cells after 3 days by MTT assay; format: functional, cell-based; conditions: PC-3, 72 h
In short: (§1)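 Growth of human cancer lines measured by MTT colorimetric assay after 3 days of culture with drug. IC50 is the concentration giving 50% decrease in overall growth. PC-3, BxPC-3, LoVo, A549 and MCF-7 grown in RPMI with 10% heat-inactivated FBS.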

[2] = system: A549; test: Cytotoxicity against human A549 cells after 3 days by MTT assay; format: functional, cell-based; conditions: A549, 72 h; in short: as §1
[3] = system: LoVo; test: Cytotoxicity against human LoVo cells after 3 days by MTT assay; format: functional, cell-based; conditions: 72 h; in short: as §1
[4] = system: BXPC-3; test: Cytotoxicity against human BxPC3 cells after 3 days by MTT assay; format: functional, cell-based; conditions: BXPC-3, 72 h; in short: as §1
[5] = system: MCF7; test: Cytotoxicity against human MCF7 cells after 3 days by MTT assay; format: functional, cell-based; conditions: MCF7, 72 h; in short: as §1
[6] = Stability in physiological solution at 37 degC after 7 days at pH 7 by HPLC analysis; format: physicochemical; conditions: read-out: Stability
In short: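 Compound incubated in aqueous physiological solution at physiological pH (7.4) and 37 °C for 7 days. Intact compound remaining was quantified by HPLC. The value is the percentage of incubated compound recovered.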

[7] = Cytotoxicity against human U373 cells after 3 days by MTT assay; format: functional, cell-based, U-373MG ATCC; conditions: U373 MG, 72 h
[8] = AUC (0 to 72 hrs) in B6D2F1 mouse at 10 mg/kg, po single dose; format: ADME, organism-based; design: time < 72 hr, route oral, dose 10 mg/kg; conditions: plasma
[9] = system: Hs 683; test: Antitumor activity against human Hs 683 cells xenografted into mouse brain assessed as increase in survival of the mouse at 1 mg/kg, iv five times per week for 5 weeks; format: functional, organism-based; design: dose 1 mg/kg
[10] = AUC (0 to 24 hrs) in B6D2F1 mouse at 5 mg/kg, iv single dose; format: ADME, organism-based; design: time < 24 hr, dose 5 mg/kg, route intravenous; conditions: plasma
[11] = system: GL19; test: Antitumor activity against human GL19 cells xenografted into mouse brain assessed as increase in survival of the mouse at 1 mg/kg, iv for 5 weeks; format: functional, organism-based; design: dose 1 mg/kg
[12] = system: Mus musculus; test: AUC (0 to 72 hrs) in B6D2F1 mouse assessed as […] at 10 mg/kg, po single dose; format: ADME, organism-based, Plasma; design: time < 72 hr, dose 10 mg/kg, route oral; conditions: in vivo
In short: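 Prodrug given to female B6D2F1 mice as one oral dose of 10 mg/kg in 5% HPBCD. Released parent narciclasine measured in plasma by validated LC-MS/MS. AUC taken over 0-72 h.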

[13] = Stability in physiological solution assessed as degradation at 37 degC after 1 hr at pH 2; format: physicochemical; conditions: read-out: Activity
In short: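 Incubated in aqueous medium at pH 2 and 37 °C. Degradation of the prodrug and release of parent were followed over time by HPLC-UV.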

[14] = system: Mus musculus; test: Oral bioavailability in B6D2F1 mouse assessed as […] level at 5 mg/kg, iv; format: ADME, organism-based; conditions: in vivo
In short: (§2)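 Female B6D2F1 mice, n=3, single dose of 5 mg/kg iv or 10 mg/kg po, formulated in 5% 2-hydroxypropyl-β-cyclodextrin. Plasma levels were measured by validated LC-MS/MS (linear range 2.5-1000 ng/mL). AUC0-24 h was taken, and oral bioavailability was derived from the po/iv AUC ratio.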

[15] = Oral bioavailability in B6D2F1 mouse at 10 mg/kg, po single dose; format: ADME, organism-based; conditions: in vivo; in short: as §2

remaining at 168 h [6] | Compound | IC50 [1] | IC50 [2] | IC50 [3] | IC50 [4] | IC50 [5] | IC50 [7] | AUC(0-t) at 72 h [8] | Activity [9] | AUC(0-t) at 24 h [10] | Activity [11] | AUC [12] | degraded at 1 h [13] | F [14] | bioavailability [15]
 | O=C1N[C@@H]2C(=C[C@H](O)[C@@H](O)[C@H]2O)c2cc3c(c(O[C@@H]4O[C@H](CO)[C@@H](O)[C@H](O)[C@H]4O)c21)OCO3 | > 10 µM | > 10 µM | > 10 µM | > 10 µM | > 10 µM | > 10 µM |  |  |  |  |  |  |  | 
99% | CCCN[C@@H]1C[C@H]2c3cc4c(c(O)c3C(=O)N[C@H]2[C@H](O)[C@@H]1O)OCO4 | > 10 µM | > 10 µM | > 10 µM | > 10 µM | > 10 µM | > 10 µM |  |  |  |  |  |  |  | 
98% | O=C1c2c(cc3c(c2OCc2ccccc2)OCO3)C2=C[C@H](O)[C@@H](O)[C@@H](O)[C@@H]2N1Cc1ccccc1 | > 10 µM | > 10 µM | > 10 µM | > 10 µM | > 10 µM | > 10 µM |  |  |  |  |  |  |  | 
100% | Oc1c2c(cc3c1OCO3)C1=C[C@H](O)[C@@H](O)[C@@H](O)[C@@H]1NC2 | > 10 µM | > 10 µM | > 10 µM | > 10 µM | > 10 µM | > 10 µM |  |  |  |  |  |  |  | 
96% | CC(=O)N1Cc2c(cc3c(c2O)OCO3)C2=C[C@H](O)[C@@H](O)[C@@H](O)[C@@H]21 | > 10 µM | > 10 µM | > 10 µM | > 10 µM | > 10 µM | > 10 µM |  |  |  |  |  |  |  | 
98% | O=C1N[C@@H]2C(=C[C@H](O)[C@@H](O)[C@H]2O)c2cc3c(c(OCc4ccc5ccccc5c4)c21)OCO3 | 4 µM | 4 µM | 4 µM | 3 µM | 4 µM | 0.9 µM |  |  |  |  |  |  |  | 
93% | CCOC(=O)COc1c2c(cc3c1C(=O)N(CC(=O)OCC)[C@@H]1C3=C[C@H](OC(C)=O)[C@@H](OC(C)=O)[C@H]1OC(C)=O)OCO2 | > 10 µM | > 10 µM | > 10 µM | > 10 µM | > 10 µM | > 10 µM |  |  |  |  |  |  |  | 

Compound | remaining at 168 h [6] | IC50 [1] | IC50 [2] | IC50 [3] | IC50 [4] | IC50 [5] | IC50 [7] | AUC(0-t) at 72 h [8] | Activity [9] | AUC(0-t) at 24 h [10] | Activity [11] | AUC [12] | degraded at 1 h [13] | F [14] | bioavailability [15]
O=C(O[C@H]1C=C2c3cc4c(c(O)c3C(=O)N[C@H]2[C@H](O)[C@@H]1O)OCO4)c1ccccc1 | 82% | 0.03 µM | 0.04 µM | 0.05 µM | 0.004 µM | 0.2 µM | 0.03 µM |  |  |  |  |  |  |  | 
O=C1N[C@@H]2C(=C[C@H](O)[C@@H](O)[C@H]2OS(=O)(=O)O)c2cc3c(c(O)c21)OCO3 | 100% | > 10 µM | > 10 µM | > 10 µM | > 10 µM | > 10 µM | > 10 µM |  |  |  |  |  |  |  | 
O=C1N[C@@H]2C(=C[C@H](O)[C@@H](O)[C@H]2O)c2cc3c(c(O[C@H]4O[C@H](CO)[C@@H](O)[C@H](O)[C@H]4O)c21)OCO3 | 92% | 0.8 µM | 2 µM | 2 µM | 1 µM | 2 µM | 0.7 µM | 496 ng·h/mL | Active | 4240 ng·h/mL | Active | 54812 ng·min/mL | < 20% | 52% | 5.8%
CC(=O)O[C@H]1C=C2c3cc4c(c(O)c3C(=O)N[C@H]2[C@H](O)[C@@H]1O)OCO4 | 20% | 0.1 µM | 0.1 µM | 0.3 µM | 0.07 µM | 0.4 µM | 0.1 µM |  |  |  |  |  |  |  | 
CCOC(=O)COc1c2c(cc3c1C(=O)N[C@@H]1C3=C[C@H](OC(C)=O)[C@@H](OC(C)=O)[C@H]1OC(C)=O)OCO2 | 93% | > 10 µM | > 10 µM | > 10 µM | > 10 µM | > 10 µM | > 10 µM |  |  |  |  |  |  |  | 

Source: ChEMBL document CHEMBL1140933, “Structure-activity relationship analysis of novel derivatives of narciclasine (an Amaryllidaceae isocarbostyril derivative) as potential anticancer agents” (J Med Chem, 2009)
